Assay [1] deals with Plasmodium falciparum. Briefly: In vitro inhibition of chloroquine-resistant Plasmodium falciparum FAC8. It counts as functional, organism-based. A digest of the protocol:
(§1)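 P. falciparum blood-stage cultures plated at c. 1% parasitemia, 2% hematocrit, exposed to a range of drug concentrations (compounds from 30 mM DMSO stocks; final DMSO <0.1%). Incubated 4 days with daily replacement of drug-containing medium. Growth curves run in duplicate; IC50 taken as concentration giving 50% growth inhibition.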

Assay [2] concerns Plasmodium falciparum. Description: In vitro inhibition chloroquine-resistant Plasmodium falciparum K1. It counts as functional, organism-based. A digest of the protocol:
as §1

Assay [3] relates to Plasmodium falciparum. Description: In vitro inhibition of chloroquine-sensitive Plasmodium falciparum D-10. The assay is classed as functional, organism-based. A digest of the protocol: as §1
A short description of assay [4]: Resistance index as the ratio of IC50 value against FAC8 to that of D10 strains. It counts as functional. A digest of the protocol:
(§2)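 Ratio of IC50 against the CQ-resistant strain (FAC8 or K1) to IC50 against CQ-sensitive D10. IC50s from 4-day growth assays at c. 1% parasitemia, 2% hematocrit, daily drug-medium replacement, duplicate growth curves.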

A short description of assay [5]: Resistance index as the ratio of IC50 value against K1 to that of D10 strains. The assay is classed as functional. In a few lines: as §2

Take `CCN(CC)CCCC(C)Nc1ccnc2ccc(NC(=O)CCCCC(=O)Nc3ccc4nccc(NC(C)CCCN(CC)CC)c4c3)cc12` (stereo not given): the IC50 (commonly the concentration needed to halve the response being measured) in assay [1] is 10.3 µM; in assay [2] it was 15.9 µM; in assay [3], 9.6 µM. Also, the Resistance index is 1.1 in assay [4] and 1.7 in assay [5].

For `CCN(CC)CCCC(C)Nc1ccnc2ccc(NC(=O)CCCCCCC(=O)Nc3ccc4nccc(NC(C)CCCN(CC)CC)c4c3)cc12` (stereo not given), the IC50 was 5.2 µM in assay [1], 7.4 µM in assay [2] and 5 µM in assay [3]. Besides, the Resistance index in assay [4] was determined as 1; in assay [5], 1.5.

On to `CCN(CC)CCCC(C)Nc1ccnc2ccc(NC(=O)CCCCCCCCC(=O)Nc3ccc4nccc(NC(C)CCCN(CC)CC)c4c3)cc12` (stereo not given), for which the IC50 amounted to 3.8 µM in assay [1], 8.4 µM in assay [2] and 5.7 µM in assay [3]. Further, the values for the Resistance index in assay [4] and in assay [5] were 0.7 and 1.5, respectively.

Regarding `CCN(CC)CCCC(C)Nc1ccnc2c(NC(=O)CCCCCCC(=O)Nc3cccc4c(NC(C)CCCN(CC)CC)ccnc34)cccc12` (stereo not given), the IC50 turned out to be 0.35 µM in assay [1], 0.6 µM in assay [2] and 0.38 µM in assay [3]. Besides, the Resistance index in assay [4] came to 0.9; in assay [5] it was 1.6.

For `CCN(CC)CCCC(C)Nc1ccnc2c(NC(=O)CCCCC(=O)Nc3cccc4c(NC(C)CCCN(CC)CC)ccnc34)cccc12` (stereo not given), the IC50 in assay [1] was determined as 0.12 µM; in assay [2], 0.23 µM; in assay [3], 0.13 µM. The Resistance index in assay [4] was 0.9; in assay [5], 1.8.

Turning to `CCN(CC)CCCC(C)Nc1ccnc2c(NC(=O)CCCCCCCCC(=O)Nc3cccc4c(NC(C)CCCN(CC)CC)ccnc34)cccc12` (stereo not given), the IC50 in assay [1] stood at 0.31 µM; in assay [2], 0.29 µM; in assay [3] it was 0.26 µM. In addition, the Resistance index turned out to be 1.2 in assay [4] and 1.1 in assay [5].

`CCN(CC)CCCC(C)Nc1ccnc2c(NC(=O)CCC(=O)Nc3cccc4c(NC(C)CCCN(CC)CC)ccnc34)cccc12` (stereo not given): the IC50 turned out to be 1.2 µM in assay [1], 2.5 µM in assay [2] and 0.5 µM in assay [3]. Besides, the Resistance index stood at 2.2 in assay [4] and 5 in assay [5].

In the case of `CCN(CC)CCCC(C)Nc1ccnc2c(NC(=O)C(=O)Nc3cccc4c(NC(C)CCCN(CC)CC)ccnc34)cccc12` (stereo not given), the IC50 came to 1.9 µM in assay [1], 2.3 µM in assay [2] and 1.3 µM in assay [3]. The Resistance index came out at 1.4 in assay [4] and 1.7 in assay [5].

For the compound `CCN(CC)CCCC(C)Nc1ccnc2ccc(NC(=O)C(=O)Nc3ccc4nccc(NC(C)CCCN(CC)CC)c4c3)cc12` (stereo not given), the IC50 in assay [1] amounted to 1.8 µM; in assay [2] it was 2.2 µM; in assay [3], 2.6 µM. In addition, the Resistance index in assay [4] was determined as 0.7; in assay [5], 0.8.

(Values after ChEMBL document CHEMBL1128338, “Synthesis and activity of some antimalarial bisquinolines” (J Med Chem, 1995).)
